Calls of active or inactive are those of the source. The rule behind the calls is not given here.
Columns and labels:
[1] = system: Hepatitis C virus; test: Antiviral activity against HCV pseudo-particle infected in human HuH7 cells assessed as inhibition of HCV pseudo particles entry at 10 uM preincubated for 1 hr followed by viral infection and measured after 72 hrs by bright-glo luciferase reporter gene assay; format: functional, organism-based; details: Hepacivirus hominis
How it was run: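 Huh7 cells were pretreated with 10 µM compound for 1 h. They were then infected with HCV pseudo-particles for 3 h in the compound's presence. Entry was detected 72 h post infection; bafilomycin served as the positive control.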

[2] = system: Huh-7; test: Cytotoxicity against human HuH7 cells at 10 uM after 24 hrs by WST-1 assay; format: cell-based; details: huh-7, 24 h
How it was run: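 Huh7 cells were incubated 24 h with 10 µM of each compound before cell viability was assessed.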

[3] = system: Hepatitis C virus; test: Antiviral activity against HCV sub-genomic replicon infected in human Huh7 cells at 10 uM added immediately with viral infection and measured after 24 hrs by bright-glo luciferase reporter gene assay relative to control; format: functional
How it was run: (§1)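 Huh7 cells were electroporated with HCV subgenomic replicon RNA. Compound at 10 µM was added either immediately at seeding or after 24 h to let replication establish. Luciferase was measured after 24 h of treatment.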

[4] = system: Hepatitis C virus; test: Antiviral activity against HCV replicon infected in human Huh7 cells assessed as reduction in NS5A level after 8 to 24 hrs by Western blot analysis; format: functional, organism-based; details: Hepacivirus hominis
How it was run: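 After transfection with HCV replicon RNA, Huh7 cells were treated immediately for 8 or 24 h. Lysates were probed by western blot for NS5A and for unprocessed polyprotein.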

[5] = system: Hepatitis C virus; test: Antiviral activity against HCV JFH-1 infected in human Huh7-J20 cells after 72 hrs by SEAP based assay; format: functional, organism-based, Hepacivirus hominis; details: JFH-1, Huh7-J20, 72 h
How it was run: (§2)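 HCVcc (JFH-1 clone) inoculated onto Huh7-J20 cells for 3 h. Infected cells were then exposed for 72 h to a dose range starting at 30 µM with 1:3 serial dilutions. Viral replication was read after harvest, and cell viability was measured in parallel.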

[6] = system: Internal ribosome entry site (IRES); test: Inhibition of HCV IRES transfected in human Huh7 cells assessed as inhibition of IRES-mediated translation after 24 hrs by dual luciferase reporter gene assay relative to control; format: cell-based; details: Hepacivirus hominis; dose or concentration not given here
How it was run: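 Huh7 cells were co-transfected with a plasmid for firefly luciferase driven by the HCV IRES and a plasmid for Renilla luciferase under the TK promoter, used to normalise transfection efficiency. Cells were exposed to compound for 24 h, then assayed by dual luciferase.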

[7] = Cytotoxicity against human Huh7-J20 cells infected with HCV JFH-1 after 72 hrs by WST-1 assay; format: cell-based; how it was run: as §2
[8] = system: Hepatitis C virus; test: Antiviral activity against HCV sub-genomic replicon infected in human Huh7-J20 cells after 24 hrs by bright-glo luciferase reporter gene assay; format: functional, organism-based
How it was run: (§3)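 Subgenomic replicon RNA was electroporated into cells, which were exposed for 24 h to a dose range from 30 µM in 1:3 dilutions. Replication was read by luciferase, with cell viability measured alongside.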

[9] = system: Hepatitis C virus; test: Antiviral activity against HCV replication defective replicon infected in human Huh7 cells after 2 to 8 hrs by bright-glo luciferase reporter gene assay; format: functional, organism-based; details: Hepacivirus hominis
How it was run: (§4)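 Time course: Huh7 cells were transfected with HCV replicon RNA (wild-type subgenomic or replication-defective GND) and seeded in the presence of compound. Replication/translation signal was read at 2, 4, 8 and 24 h post transfection and compared with untreated cells at each time point.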

[10] = Cytotoxicity against human Huh7-J20 cells infected with HCV sub-genomic replicon assessed as reduction in cell viability up to 30 uM after 24 hrs by WST-1 assay; format: cell-based; how it was run: as §3
[11] = system: Hepatitis C virus; test: Antiviral activity against HCV sub-genomic replicon infected in human Huh7 cells after 2 to 24 hrs by bright-glo luciferase reporter gene assay; format: functional, organism-based; details: Hepacivirus hominis; how it was run: as §4
[12] = system: Hepatitis C virus; test: Antiviral activity against HCV replicon infected in human Huh7-J17 cells after 24 hrs by bright-glo luciferase reporter gene assay relative to control; format: functional, Hepacivirus hominis
[13] = system: Hepatitis C virus; test: Antiviral activity against HCV replicon infected in human Huh7 cells after 8 to 24 hrs by Western blot analysis; details: Hepacivirus hominis
[14] = system: Hepatitis C virus; test: Antiviral activity against HCV sub-genomic replicon infected in human Huh7 cells at 10 uM added 24 hrs after viral infection and measured after 24 hrs by bright-glo luciferase reporter gene assay relative to control; format: functional, Hepacivirus hominis; how it was run: as §1

SMILES | Activity [1] | Activity [2] | Activity ([3]; Hepacivirus hominis) | also measured
C=CCNC(=O)NC(=N)NCCCCNCCCNC(=N)NC(=O)NCC=C | inactive | Non-Toxic | inactive | 
C=CCNC(=O)NC(=N)NCCCCNC(=N)NC(=O)NCC=C | inactive | Non-Toxic | inactive | 
C=CCNC(=O)NC(=N)NCCCCN | inactive | Non-Toxic | inactive | 
N=C(NCCCCCCCCNC(=N)NCc1ccccc1)NCc1ccccc1 | inactive | Non-Toxic | inactive | 
CO/C1=C\C(C)=C\[C@@H](C)[C@@H](O)[C@@H](C)C/C(C)=C/C=C/[C@H](OC)[C@@H]([C@@H](C)[C@@H](O)[C@H](C)[C@@]2(O)C[C@@H](O)[C@H](C)[C@@H](C(C)C)O2)OC1=O | Active |  |  | 
C=CCNC(=O)NC(=N)NCCCNCCCCNCCCNC(=N)NC(=O)NCC=C | inactive | Non-Toxic |  | Activity [4]: Active; IC50 [5]: 12.3 µM; inhibition [6]: 40%; CC50 at 72 h [7]: 81.1 µM; Activity ([8]; Hepacivirus hominis): Dose-dependent effect; IC50 ([8]; Huh7-J20, 24 h): 2650 nM; Activity [9]: Active; Activity [10]: Non-Toxic; Activity [11]: Active; Activity [12]: 45%; Activity [13]: Active; Activity [14]: 45%; Activity [3]: 90%
C=CCNC(=O)NC(=N)NCCCCNC(=O)c1ccccc1 | inactive | Non-Toxic | inactive | 
C=CCNC(=O)NC(=N)NCCCN(C)CCCCN(C)CCCNC(=N)NC(=O)NCC=C | inactive | Non-Toxic | inactive | 
C=CCNC(=N)NCCCCCCNCCCCCCNC(=N)NCC=C | inactive | Non-Toxic | inactive | 
C#CCNC(=N)NCCCCCCNCCCCCCNC(=N)NCC#C | inactive | Non-Toxic | inactive | 
C=CCNC(=N)NCCCCCCCCNC(=N)NCC=C | inactive | Non-Toxic | inactive | 
